Laboratory results as given in ChEMBL document CHEMBL3102844, “Synthesis and evaluation of Strychnos alkaloids as MDR reversal agents for cancer cell eradication” (Bioorg Med Chem, 2014).
The source made the active and inactive calls. The rule behind the calls is not given here.

Columns and labels:
[1] = molecular target: T1, ATP-dependent translocase ABCB1 (Homo sapiens, UniProt P08183); assay: Inhibition of human MDR1 overexpressed in human KB cells assessed as potentiation of vincristine-induced cytotoxicity at 3 uM incubated for 1 hr prior to vincristine challenge measured after 4 days by MTT assay relative to verapamil; type: cell-based; conditions: 96 h
[2] = molecular target: T1, ATP-dependent translocase ABCB1; assay: Inhibition of human MDR1 overexpressed in human KB cells assessed as potentiation of vincristine-induced cytotoxicity at 1 uM incubated for 1 hr prior to vincristine challenge measured after 4 days by MTT assay relative to verapamil; type: cell-based; conditions: 96 h
[3] = molecular target: T1, ATP-dependent translocase ABCB1; assay: Inhibition of p-glycoprotein (unknown origin) overexpressed in human KBV20C cells assessed as potentiation of vincristine-induced cytotoxicity at 3 uM incubated for 1 hr prior to vincristine challenge measured after 4 days by MTT assay; type: cell-based; conditions: 96 h
[4] = molecular target: T1, ATP-dependent translocase ABCB1; assay: Inhibition of p-glycoprotein (unknown origin) overexpressed in human KBV20C cells assessed as potentiation of vincristine-induced cytotoxicity at 1 uM incubated for 1 hr prior to vincristine challenge measured after 4 days by MTT assay; type: cell-based; conditions: 96 h
[5] = test system: KBV20C; assay: (§1) Cytotoxicity against human KBV20C cells overexpressing pgp assessed as reduction in cell viability after 4 days by MTT assay; type: functional, cell-based
In short: (§2)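 KB-MDR (1000 cells/well) or KB-V20C (2000 cells/well) Pgp-overexpressing KB lines in RPMI1640 with 10% FBS; cultured 4 days with serial concentrations of test compound. Viability read by MTT endpoint absorbance. IC50 obtained by fitting a sigmoid Emax model to viability versus concentration; duplicates from three independent experiments.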

[6] = test system: KB; assay: Cytotoxicity against human KB cells overexpressing human MDR1 assessed as reduction in cell viability after 4 days by MTT assay; type: functional, cell-based; in short: as §2
[7] = organism: Homo sapiens; assay: Induction of human recombinant p-glycoprotein ATPase activity using ATP as substrate at 0.3 to 1 mM after 40 mins by luciferase-mediated Pgp-Glo assay
In short: (§3)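 Reaction started with ATP (5 mM final), 40 min at 37 °C, stopped with ATP detection reagent; residual ATP read by luciferase luminescence. Luminescence difference gives effect on ATPase activity. Triplicates in two independent experiments.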

[8] = Binding affinity to p-glycoprotein (unknown origin) by intrinsic tryptophan fluorescence quenching assay; set-up: species or system Homo sapiens
[9] = organism: Homo sapiens; assay: Inhibition of human recombinant p-glycoprotein ATPase activity using ATP as substrate at 0.3 to 1 mM after 40 mins by luciferase-mediated Pgp-Glo assay; in short: as §3
[10] = molecular target: T1, ATP-dependent translocase ABCB1; assay: Inhibition of human MDR1 overexpressed in human KB cells assessed as potentiation of doxorubicin-induced cytotoxicity at 1 uM incubated for 1 hr prior to […] measured after 4 days by MTT assay relative to verapamil; type: cell-based; conditions: 96 h
[11] = molecular target: T1, ATP-dependent translocase ABCB1; assay: Inhibition of human MDR1 overexpressed in human KB cells assessed as potentiation of vincristine-induced cytotoxicity at 0.28 uM incubated for 1 hr prior to vincristine challenge measured after 4 days by MTT assay relative to verapamil; type: cell-based; conditions: 96 h
[12] = molecular target: T1, ATP-dependent translocase ABCB1; assay: Inhibition of human MDR1 overexpressed in human KB cells assessed as potentiation of vincristine-induced cytotoxicity at 0.14 uM incubated for 1 hr prior to vincristine challenge measured after 4 days by MTT assay relative to verapamil; type: cell-based; conditions: 96 h
[13] = molecular target: T1, ATP-dependent translocase ABCB1; assay: Inhibition of human MDR1 overexpressed in human KB cells assessed as potentiation of vincristine-induced cytotoxicity at 0.07 uM incubated for 1 hr prior to vincristine challenge measured after 4 days by MTT assay relative to verapamil; type: cell-based; conditions: 96 h
[14] = molecular target: T1, ATP-dependent translocase ABCB1; assay: Inhibition of p-glycoprotein (unknown origin) overexpressed in human KBV20C cells assessed as potentiation of vincristine-induced cytotoxicity at 0.28 uM incubated for 1 hr prior to vincristine challenge measured after 4 days by MTT assay; type: cell-based; conditions: 96 h
In short: (§4)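 Pgp-overexpressing KB-MDR or KB-V20C cells, 1000–2000 cells/well in RPMI1640 with 10% FBS, pretreated 1 h with modulator at final 0.07–3.0 µM, then exposed to serial dilutions of vincristine or doxorubicin for four days. […] Viability read by MTT. Cytotoxic-drug IC50 obtained by sigmoid Emax fit; duplicates, three independent experiments.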

[15] = molecular target: T1, ATP-dependent translocase ABCB1; assay: Inhibition of p-glycoprotein (unknown origin) overexpressed in human KBV20C cells assessed as potentiation of vincristine-induced cytotoxicity at 0.14 uM incubated for 1 hr prior to vincristine challenge measured after 4 days by MTT assay; type: cell-based; conditions: 96 h; in short: as §4
[16] = molecular target: T1, ATP-dependent translocase ABCB1; assay: Inhibition of p-glycoprotein (unknown origin) overexpressed in human KBV20C cells assessed as potentiation of vincristine-induced cytotoxicity at 0.07 uM incubated for 1 hr prior to vincristine challenge measured after 4 days by MTT assay; type: cell-based; conditions: 96 h; in short: as §4
[17] = as §1; type: functional, cell-based; conditions: 96 h; in short: as §2

T1 sequence (P08183 whole entry): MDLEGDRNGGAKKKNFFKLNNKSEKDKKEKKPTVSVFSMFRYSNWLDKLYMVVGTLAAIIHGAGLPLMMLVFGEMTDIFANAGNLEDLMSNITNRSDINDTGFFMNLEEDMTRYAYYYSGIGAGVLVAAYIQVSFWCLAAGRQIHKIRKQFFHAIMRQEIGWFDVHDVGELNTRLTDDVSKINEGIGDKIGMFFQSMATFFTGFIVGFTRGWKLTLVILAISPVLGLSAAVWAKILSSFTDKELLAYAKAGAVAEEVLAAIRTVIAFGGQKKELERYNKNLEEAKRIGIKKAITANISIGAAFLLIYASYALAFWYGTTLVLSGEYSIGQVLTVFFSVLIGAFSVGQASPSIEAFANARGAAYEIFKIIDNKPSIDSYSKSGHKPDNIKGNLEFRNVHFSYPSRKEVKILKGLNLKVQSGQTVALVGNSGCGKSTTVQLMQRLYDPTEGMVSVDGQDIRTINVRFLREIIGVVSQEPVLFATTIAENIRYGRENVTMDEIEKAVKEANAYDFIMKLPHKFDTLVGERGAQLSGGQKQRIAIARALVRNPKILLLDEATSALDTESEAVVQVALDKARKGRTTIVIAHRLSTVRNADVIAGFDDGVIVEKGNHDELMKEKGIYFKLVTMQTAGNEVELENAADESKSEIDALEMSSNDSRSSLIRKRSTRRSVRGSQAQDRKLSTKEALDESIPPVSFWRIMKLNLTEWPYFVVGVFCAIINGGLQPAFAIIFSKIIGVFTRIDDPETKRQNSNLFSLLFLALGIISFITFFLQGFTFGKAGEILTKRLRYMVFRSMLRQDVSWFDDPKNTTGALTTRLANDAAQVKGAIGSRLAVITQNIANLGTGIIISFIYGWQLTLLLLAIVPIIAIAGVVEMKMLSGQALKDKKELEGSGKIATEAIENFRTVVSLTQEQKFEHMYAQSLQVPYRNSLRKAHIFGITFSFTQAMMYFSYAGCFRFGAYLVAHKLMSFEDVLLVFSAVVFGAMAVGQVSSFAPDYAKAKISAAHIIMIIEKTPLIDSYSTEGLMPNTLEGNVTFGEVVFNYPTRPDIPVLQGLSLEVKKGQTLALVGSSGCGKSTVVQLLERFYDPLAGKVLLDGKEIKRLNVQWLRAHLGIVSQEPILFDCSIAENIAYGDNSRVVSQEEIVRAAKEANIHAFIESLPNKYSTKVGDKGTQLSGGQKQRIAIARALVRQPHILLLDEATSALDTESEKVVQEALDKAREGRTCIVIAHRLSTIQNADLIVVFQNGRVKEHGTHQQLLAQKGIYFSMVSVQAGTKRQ

SMILES | fold change (FC) [1] | fold change (FC) [2] | fold change (FC) [3] | fold change (FC) [4] | Activity [5] | Activity [6] | Activity [7] | Kd [8] [µM] | inhibition [9] | fold change (FC) [10] | fold change (FC) [11] | fold change (FC) [12] | fold change (FC) [13] | fold change (FC) [14] | fold change (FC) [15] | fold change (FC) [16] | IC50 [17] [µM]
C/C=C1\CN2CC[C@]34C(=C(C=O)[C@H]1C[C@H]23)Nc1ccccc14 | 2.1 | 2.1 | 0.3 | 0.2 | Dose-dependent effect | Dose-dependent effect | Active | 81 |  |  |  |  |  |  |  |  | 
C/C=C1\CN2CC[C@]34C(=C(C(=O)OC)[C@H]1C[C@H]23)Nc1ccccc14 | 3.8 | 2.5 | 0.4 | 0.2 | Dose-dependent effect | Dose-dependent effect | Active | 99 |  |  |  |  |  |  |  |  | 
C/C=C1\CN2CC[C@]34c5ccccc5-n5c3c(cc(C(=O)OC)c5=O)[C@H]1C[C@H]24 | 3.8 | 2.1 | 0.3 | 0.2 | Dose-dependent effect | Dose-dependent effect | Active | 16.1 |  |  |  |  |  |  |  |  | 
CC[C@@H]1CN2CC[C@]34C(=C(C(=O)OC)[C@H]1C[C@H]23)Nc1ccccc14 | 3.8 | 2.5 | 0.2 | 0.1 | Dose-dependent effect | Dose-dependent effect |  | 92 | Active |  |  |  |  |  |  |  | 
CC[C@@H]1CN2CC[C@]34c5ccccc5-n5c3c(cc(C(=O)OC)c5=O)[C@H]1C[C@H]24 [LEUCONICINE B] | 6.8 | 3.8 | 0.3 | 0.2 | Dose-dependent effect | Dose-dependent effect | Active | 13.8 |  |  |  |  |  |  |  |  | 
CC[C@@H]1CN2CC[C@]34c5ccccc5-n5c3c(cc(C(N)=O)c5=O)[C@H]1C[C@H]24 [LEUCONICINE A] | 5 | 3.8 | 0.6 | 0.3 | Dose-dependent effect | Dose-dependent effect |  | 14.1 |  |  |  |  |  |  |  |  | 
CC[C@@H]1CN2CC[C@]34c5ccccc5-n5c3c(cc(C(=O)NCc3cc(OC)c(OC)c(OC)c3)c5=O)[C@H]1C[C@H]24 |  | 93.8 |  |  | Dose-dependent effect | Dose-dependent effect |  | 4.42 | Active | 20 | 3.8 | 2.5 | 2.1 | 1.5 | 1 | 0.6 | 0.38
